Results: ChEMBL document CHEMBL5724801, “EUbOPEN Chemogenomics Library - Multiplex” (2024)
Several values for one entry are separate records, joined by “and”; a condition that tells them apart may be missing. Equal values may be shown once.

Tested on: HEK-293T
Assay: Multiplex assay against HEK293T
Type: toxicity, cell-based
Settings: human
Outline: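 Four dyes were applied at seeding to live cells: Hoechst33342, BioTracker Green Microtubule Cytoskeleton Dye, MitoTracker Red and Annexin V Alexa Fluor 680. Imaging after compound addition used a CQ1 microscope at 37°C and 5% CO2. CellPathfinder machine-learning gating then sorted cells into Hoechst high-intensity objects or normal cells, normal cells into healthy, pyknosed or fragmented nuclei, and pyknosed cells into mitotic or apoptotic, with tubulin, mitochondrial-mass and membrane-permeability phenotypes given as per cents of healthy-nucleus cells.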

[1] = 12 h, 1 µM, compound concentration 1 uM
[2] = 12 h, 10 µM, compound concentration 10 uM
[3] = 24 h, 1 µM, compound concentration 1 uM
[4] = 24 h, 10 µM, compound concentration 10 uM
[5] = 48 h, 1 µM, compound concentration 1 uM
[6] = 48 h, 10 µM, compound concentration 10 uM

Structure (SMILES): Cl.Clc1ccc2nsnc2c1NC1=NCCN1 [TIZANIDINE HYDROCHLORIDE]
- Population Apoptotic (%) [1]: 39% and 44%
- Population Fragmented Nuclei (%) [1]: 9% and 2%
- Population Healthy Nuclei (%) [1]: 80% and 83%
- Population Hoechst High Intensity Objects (%) [1]: 8% and 9%
- Population Membrane Permeable-Phenotype (%) [1]: 0%
- Population Mitochondria Different-Phenotype (%) [1]: 36% and 62%
- Population Mitotic Cells (%) [1]: 60% and 55%
- Population Normal (%) [1]: 91% and 90%
- Population Pyknosed Nuclei (%) [1]: 9% and 13%
- Population Tubulin-Different-Phenotype (%) [1]: 26% and 20%
- Total Cell Count [1]: 474 and 373
- Population Apoptotic (%) [2]: 30% and 46%
- Population Fragmented Nuclei (%) [2]: 9% and 7%
- Population Healthy Nuclei (%) [2]: 80% and 79%
- Population Hoechst High Intensity Objects (%) [2]: 6% and 4%
- Population Membrane Permeable-Phenotype (%) [2]: 0%
- Population Mitochondria Different-Phenotype (%) [2]: 45% and 67%
- Population Mitotic Cells (%) [2]: 70% and 53%
- Population Normal (%) [2]: 93% and 95%
- Population Pyknosed Nuclei (%) [2]: 9% and 13%
- Population Tubulin-Different-Phenotype (%) [2]: 32% and 27%
- Total Cell Count [2]: 450 and 343
- Population Apoptotic (%) [3]: 32% and 45%
- Population Fragmented Nuclei (%) [3]: 11% and 10%
- Population Healthy Nuclei (%) [3]: 79% and 80%
- Population Hoechst High Intensity Objects (%) [3]: 4% and 5%
- Population Membrane Permeable-Phenotype (%) [3]: 0%
- Population Mitochondria Different-Phenotype (%) [3]: 20% and 38%
- Population Mitotic Cells (%) [3]: 67% and 54%
- Population Normal (%) [3]: 95% and 94%
- Population Pyknosed Nuclei (%) [3]: 8%
- Population Tubulin-Different-Phenotype (%) [3]: 17% and 15%
- Total Cell Count [3]: 597 and 434
- Population Apoptotic (%) [4]: 32% and 29%
- Population Fragmented Nuclei (%) [4]: 11% and 10%
- Population Healthy Nuclei (%) [4]: 78% and 81%
- Population Hoechst High Intensity Objects (%) [4]: 5% and 6%
- Population Membrane Permeable-Phenotype (%) [4]: 1% and 0%
- Population Mitochondria Different-Phenotype (%) [4]: 23% and 46%
- Population Mitotic Cells (%) [4]: 67% and 70%
- Population Normal (%) [4]: 94% and 93%
- Population Pyknosed Nuclei (%) [4]: 9% and 7%
- Population Tubulin-Different-Phenotype (%) [4]: 18%
- Total Cell Count [4]: 621 and 443
- Population Apoptotic (%) [5]: 17% and 33%
- Population Fragmented Nuclei (%) [5]: 16% and 14%
- Population Healthy Nuclei (%) [5]: 77% and 79%
- Population Hoechst High Intensity Objects (%) [5]: 2% and 3%
- Population Membrane Permeable-Phenotype (%) [5]: 3% and 1%
- Population Mitochondria Different-Phenotype (%) [5]: 13% and 19%
- Population Mitotic Cells (%) [5]: 82% and 66%
- Population Normal (%) [5]: 97% and 96%
- Population Pyknosed Nuclei (%) [5]: 6%
- Population Tubulin-Different-Phenotype (%) [5]: 10% and 7%
- Total Cell Count [5]: 1005 and 661
- Population Apoptotic (%) [6]: 24% and 25%
- Population Fragmented Nuclei (%) [6]: 19% and 13%
- Population Healthy Nuclei (%) [6]: 74% and 81%
- Population Hoechst High Intensity Objects (%) [6]: 3% and 5%
- Population Membrane Permeable-Phenotype (%) [6]: 1%
- Population Mitochondria Different-Phenotype (%) [6]: 13% and 23%
- Population Mitotic Cells (%) [6]: 75%
- Population Normal (%) [6]: 96% and 94%
- Population Pyknosed Nuclei (%) [6]: 5% and 4%
- Population Tubulin-Different-Phenotype (%) [6]: 10% and 19%
- Total Cell Count [6]: 995 and 600
